{"data": "Measurements from different studies", "target": "Receptor tyrosine-protein kinase erbB-4 (ERBB4, Homo sapiens, UniProt Q15303)", "note": "Protocols differ between the studies behind these lines."}
{"SMILES": "C=CC(=O)Nc1cc(Nc2nccc(Nc3cc(Cl)c(F)cc3C(C)(C)O)n2)c(OC)cc1N1CC[C@@H](N(C)C)C1", "effect on": "enzyme activity", "action": "inhibitor", "tested at": "1 µM", "measurement": "inhibition", "value": "88%"}
{"SMILES": "Cc1ccc(C(=O)Nc2ccc(CN3CCN(C)CC3)c(C(F)(F)F)c2)cc1C#Cc1cnc2cccnn12", "effect on": "enzyme activity", "action": "inhibitor", "tested at": "23.5 nM", "measurement": "remaining activity", "value": "57%"}
{"SMILES": "Cc1cc(NC(=O)c2cccc3cc(-c4cccc5[nH]nc(N)c45)ccc23)ccc1F", "effect on": "enzyme activity", "action": "inhibitor", "tested at": "0.1 µM", "measurement": "activity vs control", "value": "102%"}
{"SMILES": "Cc1ccc(C(=O)NCc2ccsc2)cc1C#Cc1cn(C(C)C)c2ncnc(N)c12", "effect on": "enzyme activity", "action": "inhibitor", "tested at": "1 µM", "measurement": "activity vs control", "value": "52%"}
{"SMILES": "COc1cc2ncnc(Nc3ccc(F)c(Cl)c3)c2cc1OCCCN1CCOCC1", "effect on": "cell-free assay", "tested at": "0.5 µM", "measurement": "remaining signal", "value": "24.2%"}
{"SMILES": "NS(=O)(=O)c1cc(NC(=O)C2(c3ccccc3Cl)CC2)ccc1Oc1cccc(Cl)c1", "effect on": "cell-free assay", "method": "competition with immobilised ligand", "tested at": "1 µM", "measurement": "remaining binding", "value": "75%"}
{"SMILES": "Cn1c(=O)n(-c2ccc(C(C)(C)C#N)cc2)c2c3cc(-c4cnc5ccccc5c4)ccc3ncc21", "effect on": "enzyme activity", "action": "inhibitor", "tested at": "10 µM", "measurement": "remaining activity", "value": "117%"}
{"SMILES": "COc1cc2nccc(Oc3ccc(NC(=O)c4c5n(n(-c6ccc(F)cc6)c4=O)CCCC5)cc3)c2cc1OC", "effect on": "enzyme activity", "action": "inhibitor", "tested at": "0.1 µM", "measurement": "inhibition", "value": "-17%"}
{"SMILES": "CC(C)CC(=O)N1CCc2nc(-c3ccc(Br)cc3)nc(N(C)Cc3ccccc3)c2C1", "effect on": "cell-free assay", "method": "competition with immobilised ligand", "tested at": "0.1 µM", "measurement": "remaining binding", "value": "94%"}
{"SMILES": "COc1cc2ncnc(Nc3ccc(Oc4ccccc4)c(C)c3C)c2cc1OC", "effect on": "enzyme activity", "action": "inhibitor", "tested at": "1 µM", "measurement": "inhibition", "value": "89%"}
{"SMILES": "COc1cc(/C=C/C(=O)CC(=O)/C=C/c2ccc(O)c(OC)c2)ccc1O", "effect on": "enzyme activity", "action": "inhibitor", "tested at": "1 µM", "measurement": "activity vs control", "value": "71%"}
{"SMILES": "CO[C@@H](C)c1c(Nc2ccc([C@H](N(C)C(=O)C3CCS(=O)(=O)CC3)C(F)(F)F)cc2)cnc2cc(Cl)nn12", "effect on": "cell-free assay", "method": "competition with immobilised ligand", "tested at": "1 µM", "measurement": "remaining binding", "value": "84%"}
{"SMILES": "CC(C)(C)c1nc(-c2cccc(NS(=O)(=O)c3c(F)cccc3F)c2F)c(-c2ccnc(N)n2)s1", "effect on": "enzyme activity", "action": "inhibitor", "method": "radiometric", "tested at": "1 µM", "measurement": "remaining activity", "value": "91%"}
{"SMILES": "O=C(NCc1ncc(C(F)(F)F)cc1Cl)c1ccc2c(c1)C1(CCS(=O)(=O)CC1)[C@@H](C1CC1)N2S(=O)(=O)c1ccc(F)cc1", "effect on": "cell-free assay", "method": "competition with immobilised ligand", "tested at": "1 µM", "measurement": "remaining binding", "value": "72%"}
{"SMILES": "O=C(Nc1nccs1)C(c1cc(F)ccc1O)N1Cc2ccccc2C1=O (stereo not drawn)", "effect on": "enzyme activity", "action": "inhibitor", "tested at": "1 µM", "measurement": "inhibition", "value": "16%"}
{"SMILES": "COc1cc2c(N3CCN(C(=O)Nc4ccc(OC(C)C)cc4)CC3)ncnc2cc1OCCCN1CCCCC1", "effect on": "cell-free assay", "tested at": "0.5 µM", "measurement": "remaining signal", "value": "97.3%"}
{"SMILES": "CCCOc1ccc([C@@H]2[C@@H](C(=O)O)[C@H](c3ccc4c(c3)OCO4)CN2CC(=O)Nc2c(CC)cccc2CC)cc1", "effect on": "cell-free assay", "method": "competition with immobilised ligand", "tested at": "1 µM", "measurement": "remaining binding", "value": "100%"}
{"SMILES": "COc1cc(Nc2cnc(C#N)c(O[C@H](C)CN(C)C)n2)ncc1-c1cnn(C)c1", "effect on": "enzyme activity", "action": "inhibitor", "method": "radiometric", "tested at": "10 µM", "measurement": "remaining activity", "value": "94%"}
{"SMILES": "O=C(CSc1nc2nccnc2c(=O)n1CCc1ccccc1)Nc1nccs1", "effect on": "enzyme activity", "action": "inhibitor", "tested at": "10 µM", "measurement": "inhibition", "value": "-4%"}
{"SMILES": "CS(=O)(=O)CCNCc1ccc(-c2ccc3ncnc(Nc4ccc(OCc5cccc(F)c5)c(Cl)c4)c3c2)o1", "effect on": "cell-free assay", "tested at": "0.5 µM", "measurement": "remaining signal", "value": "11.2%"}
{"SMILES": "CCN(CC)c1ccc(C2=NNC(=O)CC2C)cc1[N+](=O)[O-] (stereo not drawn)", "effect on": "enzyme activity", "action": "inhibitor", "tested at": "10 µM", "measurement": "remaining activity", "value": "94%"}
{"SMILES": "O=C(O)[C@H]1[C@H](Cn2nnc3ccccc3c2=O)CC[C@@H]1C(=O)c1ccc(OCCC2CCOCC2)cc1", "effect on": "cell-free assay", "method": "competition with immobilised ligand", "tested at": "1 µM", "measurement": "remaining binding", "value": "89%"}
{"SMILES": "CCN(CC)CCNC(=O)c1c(C)[nH]c(/C=C2\\C(=O)Nc3ccc(F)cc32)c1C", "effect on": "cell-free assay", "tested at": "0.5 µM", "measurement": "remaining signal", "value": "94.8%"}
{"SMILES": "CN(C)c1ncnc(-c2ccc3nc(Nc4cc(CN5CCN(C(=O)CC(F)(F)F)CC5)ccn4)[nH]c3c2)c1Cl", "effect on": "cell-free assay", "method": "competition with immobilised ligand", "tested at": "1 µM", "measurement": "remaining binding", "value": "99%"}
{"SMILES": "CNC(=O)c1cc(Oc2ccc(NC(=O)Nc3ccc(Cl)c(C(F)(F)F)c3)cc2)ccn1", "effect on": "enzyme activity", "action": "inhibitor", "tested at": "0.3 µM", "measurement": "inhibition", "value": "-7%"}
{"SMILES": "O=C(Nc1cccnn1)N1CCC(=Cc2cccc(Oc3ccc(C(F)(F)F)cn3)c2)CC1", "effect on": "cell-free assay", "method": "competition with immobilised ligand", "tested at": "1 µM", "measurement": "remaining binding", "value": "100%"}
{"SMILES": "Cc1ccc(Nc2nccc(N(C)c3ccc4c(C)n(C)nc4c3)n2)cc1S(N)(=O)=O", "effect on": "enzyme activity", "action": "inhibitor", "tested at": "0.3 µM", "measurement": "inhibition", "value": "-9%"}
